ChEMBL document CHEMBL1135785, “N-[(2-Sulfo)-9-fluorenylmethoxycarbonyl](3)-gentamicin C(1) is a long-acting prodrug derivative” (J Med Chem, 2002)

What was measured:
[1] = Half life after i.v. administration to rat; assay type: ADME, organism-based; details: in vivo, iv
Procedure, shortened: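 Rats (n = 4 per group) received 1 μmol/rat intravenously in 0.2 mL PBS, pH 7.4. Tail blood was sampled at several time points. Immunoreactive gentamicin was measured by fluorescence polarization immunoassay, with each point the mean of four rats. Circulating half-life was taken from the decline phase.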

[2] = target: T1, Albumin (Homo sapiens, UniProt P02768); assay: The compound was evaluated for pharmacokinetic parameters Serum albumin associating affinity
T1 sequence (P02768 whole entry): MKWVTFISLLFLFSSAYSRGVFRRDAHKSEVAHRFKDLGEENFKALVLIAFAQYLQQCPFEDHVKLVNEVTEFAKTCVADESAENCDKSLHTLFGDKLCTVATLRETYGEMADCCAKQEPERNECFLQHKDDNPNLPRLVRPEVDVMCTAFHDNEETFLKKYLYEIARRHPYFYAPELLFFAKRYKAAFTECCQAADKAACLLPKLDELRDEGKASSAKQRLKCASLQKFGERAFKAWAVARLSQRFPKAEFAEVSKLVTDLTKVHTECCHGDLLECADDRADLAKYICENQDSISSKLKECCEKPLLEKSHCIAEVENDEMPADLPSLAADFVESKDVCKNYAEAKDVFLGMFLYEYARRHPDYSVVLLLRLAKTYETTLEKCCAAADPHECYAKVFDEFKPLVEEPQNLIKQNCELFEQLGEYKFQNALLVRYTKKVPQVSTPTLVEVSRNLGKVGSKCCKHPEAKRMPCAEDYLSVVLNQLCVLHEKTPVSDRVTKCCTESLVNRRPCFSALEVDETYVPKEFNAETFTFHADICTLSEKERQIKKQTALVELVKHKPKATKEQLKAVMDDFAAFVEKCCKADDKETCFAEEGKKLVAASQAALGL

[3] = target: T1, Albumin; assay: Evaluated for inhibition of Serum albumin evoked PNPA hydrolysis in presence of 1.3 M of FMS; assay type: functional
Procedure, shortened: (§1)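 Human serum albumin (11.4 μM) in 0.05 M HEPES, pH 6.7, was preincubated for 10 min with or without increasing concentrations of each FMS-gentamicin conjugate. PNPA was then added to a final 1 mM. Absorbance at 410 nm was read 60 min later, and IC50 was calculated for inhibition of HSA-evoked PNPA hydrolysis.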

[4] = target: T1, Albumin; assay: Evaluated for inhibition of Serum albumin evoked PNPA hydrolysis in presence of 2.1 M of FMS; assay type: functional; procedure, shortened: as §1
[5] = target: T1, Albumin; assay: The compound was evaluated for albumin associating affinity along with 2.1 M of FMS
Procedure, shortened: (§2)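 Albumin affinity was inferred from the PNPA esterase assay. HSA (11.4 μM, 0.05 M HEPES, pH 6.7) was preincubated 10 min with graded conjugate concentrations, then given 1 mM PNPA (final). A410 was read at 60 min. The resulting IC50 values were converted to Kd estimates.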

[6] = test system: Escherichia coli; assay: Potency for its ability to inhibit replication of Escherichia coli; assay type: functional
Procedure, shortened: (§3)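 Antibacterial potency was measured as inhibition of Escherichia coli replication, expressed as half-maximal inhibitory concentration and as percent of native gentamicin activity.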

[7] = The compound was evaluated for pharmacokinetic parameters HSA associating affinity; assay type: ADME; details: human
Procedure, shortened: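 Human serum albumin (11.4 μM) in 0.05 M HEPES, pH 6.7, preincubated 10 min with or without rising conjugate concentrations. p-Nitrophenyl acetate (PNPA) then added to 1 mM final. Absorbance read at 410 nm 60 min later. IC50 calculated for inhibition of HSA-evoked PNPA hydrolysis, then converted to Kd estimates. FMS-L-serine served as internal standard.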

[8] = target: T1, Albumin; assay: Evaluated for inhibition of Serum albumin evoked PNPA hydrolysis in presence of 3.0 M of FMS; assay type: functional; procedure, shortened: as §1
[9] = target: T1, Albumin; assay: The compound was evaluated for albumin associating affinity along with 3.0 M of FMS; procedure, shortened: as §2
[10] = target: T1, Albumin; assay: The compound was evaluated for albumin associating affinity along with 1.3 M of FMS; procedure, shortened: as §2
[11] = target: T1, Albumin; assay: Evaluated for inhibition of Serum albumin evoked PNPA hydrolysis in presence of 0.7 M of FMS; assay type: functional; procedure, shortened: as §1
[12] = Half life for hydrolysis of the compound; assay type: ADME
Procedure, shortened: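 Conjugate was incubated in 0.1 M NaHCO3, pH 8.5, at 37 °C. Aliquots were withdrawn over time and assayed with TNBS for the appearance of free amino groups to give the FMS hydrolysis half-life.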

[13] = target: T1, Albumin; assay: The compound was evaluated for albumin associating affinity 0.7 M of FMS; procedure, shortened: as §2
[14] = test system: Escherichia coli; assay: The compound was evaluated for its ability to inhibit replication of Escherichia coli; assay type: functional, organism-based; procedure, shortened: as §3

SMILES	half-life [1]	Kd [2]	IC50 [3]	IC50 [4]	Kd [5]	Potency [6]	Ka [7]	IC50 [8]	Kd [9]	Kd [10]	IC50 [11]	half-life [12]	Kd [13]	IC50 [14]
CNC(C)[C@H]1CCC(N)[C@@H](O[C@@H]2C(N)C[C@@H](NC(=O)OCC3c4ccccc4-c4ccc(S(=O)(=O)O)cc43)C(O[C@H]3OC[C@](C)(O)C(NC)[C@@H]3O)[C@@H]2O)O1 (stereo partly specified)	1.3 h	20 µM	–	–	–	–	–	–	–	–	–	–	–	–
CNC(C)[C@H]1CCC(NC(=O)OCC2c3ccccc3-c3ccc(S(=O)(=O)O)cc32)[C@@H](O[C@@H]2C(NC(=O)OCC3c4ccccc4-c4ccc(S(=O)(=O)O)cc43)C[C@@H](NC(=O)OCC3c4ccccc4-c4ccc(S(=O)(=O)O)cc43)C(O[C@H]3OC[C@](C)(O)C(NC)[C@@H]3O)[C@@H]2O)O1 (stereo partly specified)	3.8 h	–	43 µM	23 µM	9.2 µM	<1%	131000 M⁻¹	19 µM	7.6 µM	17.2 µM	80 µM	8 h	32 µM	24 µM
CNC(C)[C@H]1CCC(N)[C@@H](O[C@@H]2C(NC(=O)OCC3c4ccccc4-c4ccc(S(=O)(=O)O)cc43)C[C@@H](NC(=O)OCC3c4ccccc4-c4ccc(S(=O)(=O)O)cc43)C(O[C@H]3OC[C@](C)(O)C(NC)[C@@H]3O)[C@@H]2O)O1 (stereo partly specified)	–	9.2 µM	–	–	–	–	–	–	–	–	–	–	–	–
